Screening data deposited in PubChem by PCMD.
Yeast tox: Inhibitors of S. cerevisiae growth, toxicity | S. cerevisiae wild-type growth, A595 turbidity, 16 h | growth inhibition, % at 25 µM (by protocol) | 0.3% of 30,000 active | AID 685;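 active = mutant and wild-type yeast strains alike exhibit over 30% growth inhibition; inconclusive = a strain exceeds 50% while the second remains under 30%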;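 also: 0% = untreated cell controls and 100% = YPD media blanks without cells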
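Schedule: 16 h growth with compound, 30 °C. System: yeast, wild-type or eIF2Bepsilon-R284H mutant. Doses: one dose, 25 µM compound[…]. Buffer or medium: YPD. Signal: turbidity measured as absorbance at 595 nm. Read-out basis: growth inhibition (%) versus cell controls and blanks.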
eIF2B yeast act: modulators of yeast eIF2B activity | S. cerevisiae eIF2B-epsilon R284H, GCN4-lacZ luminescence | inhibition, % at 25 µM (by protocol) | 0.91% of 27,000 active | AID 688;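 active = mutant luminescence inhibited past about 50% while wild type luminescence and mutant growth stay under set limits, limit read from the data; inconclusive = mutant versus wild type luminescence inhibition gap past a set limit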
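Material: yeast eIF2B-epsilon R284H mutant carrying GCN4–beta-galactosidase fusion. Medium: YPD yeast growth medium. Incubation: 16 h growth with compound at 30 °C, 90 min Beta-Glo step. Signal: Beta-Glo luminescence plus absorbance at 595 nm. Evaluation: % inhibition of reporter signal and growth versus controls. Doses: 25 µM single dose.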
* hit, by the source's call; ? = inconclusive; · = no result given; ! = a repeat was not active. Shown are actives, neighbours in structure and some others; about 1% of the full set was active somewhere.

SMILES	Yeast tox	eIF2B yeast act
CCN(Cc1ccncc1)C(=O)C1CCN(S(=O)(=O)c2cccs2)CC1	12	14
O=S(=O)(Nc1cccc2ccccc12)N1CCCC1	22	-32
CCOC(=O)c1nnn(-c2nonc2N)c1-c1ccc(OC)cc1	20	19
Cc1cc(N2CCOCC2)n2ncc(-c3ccccc3)c2n1	3	-1
CCOC(=O)c1ccc(Nc2nc(C)cc(=O)[nH]2)cc1	15	18
O=C(CCN1CCN(C(=O)c2ccco2)CC1)Nc1ccc(F)cc1	-14	69*
O=C1c2ccccc2S(=O)(=O)N1CC1CC(c2ccccc2)=NO1 (configuration not stated)	42*	-7
Cc1cc2c(c(=O)n1CC1CCCO1)C(c1ccco1)C(C#N)=C(N)O2 (configuration not stated)	8	64*
COc1ccccc1NC(=S)NNC(=O)c1ccccc1	-8	58*
Fc1ccc(-c2cc3nc(-c4ccccc4)cc(N4CCN(CCN5CCOCC5)CC4)n3n2)cc1	31*	-9
CCCCC(=O)NCCc1cc2c(OC)ccc(OC)c2[nH]c1=O	32	·
N#CC1=C(SCC(=O)c2ccc(Cl)cc2)NC2=C(C(=O)CCC2)C1c1ccco1 (configuration not stated)	5	51*
NC1=NC(c2cn(-c3ccccc3)nc2-c2cccs2)n2c(nc3ccccc32)N1 (configuration not stated)	19	33
CCCOc1ccc(C(=O)N2CCCc3ccccc32)cc1	-14	73*
N#Cc1c(/N=C/c2cc(Br)cs2)sc2c1CCC2	0	60*
C=CCn1c(Cc2cccs2)nnc1SCC(=O)c1ccc2ccccc2c1	8	3
CC(=O)C1=C(C)NC(C)=C(C(C)=O)C1c1ccc(-c2ccccc2Cl)o1	-13	27
Cc1ccc(-c2cc(NC(=O)CCl)n(-c3ccccc3)n2)cc1	?	31
Cc1c(C(=O)N2CCCC2)sc(NC(=O)c2ccc(Cl)cc2)c1C#N	7	71*
Nc1ccc2nc(-c3ccccc3)sc2c1	20	72*
COc1ccc2c(c1)CCc1c(C(=O)N3CCCc4ccccc43)noc1-2	-10	36
Cc1cccc(-c2nnc(SCC#N)n2Cc2ccccc2)c1	-15	64*
COc1ccc(C2=NOC(CN3C(=O)c4ccccc4S3(=O)=O)C2)cc1 (configuration not stated)	·	43
O=C(CSCC(=O)NC1CC1)Nc1ccc2ccccc2c1	-6	-5
CCOC(=O)COc1ccc(S(=O)(=O)N2CCN(C(=O)OCC)CC2)cc1	9	11
SMILES	Yeast tox	eIF2B yeast act
Cc1nn(-c2ccccc2)c2c1C(c1c(C)[nH]c(C#N)c1C)C(C#N)=C(N)O2 (configuration not stated)	-7	53*
Cc1ccc(Cn2nnc3c(=O)n(CC(=O)N4CCCc5ccccc54)cnc32)cc1	9	-4
C=CCSc1nc(C)c(CC=C)c(=O)[nH]1	·	-23
Cc1cccc(OCc2nnc(NC(=O)c3cccs3)s2)c1	6	-26
CC(C)(C)SCCNC(=O)c1ccc(Cl)c(S(=O)(=O)N2CCOCC2)c1	0	52*
CNC(=O)c1ccc(N(Cc2ccccc2)S(C)(=O)=O)cc1	5	44
CC(C)c1ccc2c(c1)C1(NN=C(c3ccccc3)S1)C(=O)N2 (configuration not stated)	7	-2
N#Cc1c(/N=C/c2cccs2)sc2c1CCC2	0	-14
CCOC(=O)c1sc(C)c2c1NC(C)(c1ccccc1)NC2=O (configuration not stated)	-7	-3
COc1ccc2c(c1)CCc1c(C(=O)N3CC4(C)CC3CC(C)(C)C4)noc1-2 (configuration not stated)	-3	71*
Cc1cc(C)n(CCn2nc(C)cc2C)n1	-12	29
COc1ccc(CNC(=O)Nc2cccc3ccccc23)cc1	12	-16
COCCOc1nc2c(c(=O)n(C)c(=O)n2C)n1Cc1cccc(OC)c1	5	·
COc1cc(C(=O)Nc2sc(C(=O)N3CCOCC3)c(C)c2C#N)cc(OC)c1OC	-8	16
COc1cccc(NC(=O)CN(c2ccc(C)cc2)S(=O)(=O)c2c(C)nn(C)c2C)c1	1	53*
O=c1/c(=C/c2ccc(O)cc2)sc2n1CCCN=2	16	79*
Cc1ccc(SC/C(O)=C(\C#N)c2nc3ccccc3n2C)cc1	-18	12
COc1cc(/C=N/n2cnnc2)ccc1OCc1ccc(C)cc1	7	9
CC(C)(Oc1ccc(Cl)cc1)C(=O)NCc1ccco1	29	22
O=C(COc1cccc2ccccc12)Nc1nc2ccccc2[nH]1	30*	·
CCOC(=O)CC(=O)CSc1nc(C)cc(-c2cccnc2)c1C#N	-8	55*
COc1cc(NC(=O)c2ccccc2)c(OC)cc1Cl	9	-3
CCCCNC(=O)C1CCCN1C(=O)Nc1cccc(OC)c1 (configuration not stated)	5	8
CCn1c(C)c(C(C)=O)c(SC)nc1=S	5	·
CCCN1C(=O)C(O)(C2CC(=O)CC(C)(C)O2)c2ccccc21 (configuration not stated)	7	18
SMILES	Yeast tox	eIF2B yeast act
CCOC(=O)N1CCC(NC(=O)Cn2ncn3c(cc4sc(CC)cc43)c2=O)CC1	-4	5
Nc1ccccc1N1CCN(C(=O)c2ccccc2)CC1	9	10
Cc1cc(C)n(-c2cc(=O)n(C)c(=O)n2C)n1	-3	51*
COc1ccc2c(CC#N)c[nH]c2c1	14	-7
CC/C(C)=C1\SC(N2CCOCC2)=NC1=O	5	·
N#Cc1cc2c(nc1SCC(=O)Nc1sc3c(c1C#N)CCC3)CCCCCC2	18	·
CCCn1c(SCC(=O)Nc2nc3c(s2)CCCC3)nc2c1c(=O)n(C)c(=O)n2C	-35	55*
O=C1CC(N2CCN(c3nc4ccccc4s3)CC2)C(=O)N1Cc1cccs1 (configuration not stated)	73*	-26
O=C(CNC1CCCCC1)N1CCc2ccccc2C1	3	·
Cc1cccnc1Nc1nc(-c2ccc(O)cc2)cs1	36*	·
Cc1ccc(S(=O)(=O)Cc2cccc(C(=O)N3CCOCC3)c2)cc1	8	-3
CC(C)OC(=O)CSc1nc2ccccc2s1	-12	·
Cc1cc(-c2nn3c(-c4ccccc4)nnc3s2)c2ccccc2n1	-5	13
Cc1ccc(Nc2cc(C)nn2-c2nc(C)cc(=O)[nH]2)cc1	78*	98
CCCCCC(=O)N(O)C1CC(=O)N(c2ccccc2)C1=O (configuration not stated)	38*	47
CC(C)c1nnc(NC(=O)CSc2ccccc2)s1	28	·
COc1ccc(CC(=O)Nc2ccc(N3CCN(c4ccc(OC)cc4)CC3)c(C#N)c2)cc1	-26	53*
COc1ccccc1NC(=O)Oc1ccc(C(C)=O)cc1	-4	14
Cc1nn2c(C)c(C(=O)Nc3ccccc3)cnc2c1C#N	?	-10
Cc1ccc(-n2nc(C)c3c2OC(N)=C(C#N)C3c2ccccc2F)cc1 (configuration not stated)	-2	24
Cc1c(C(=O)NCc2cccnc2)oc2ccc(S(=O)(=O)N3CCCCCC3)cc12	4	25
COc1ccc(OC)c(NC(=O)CNC(=O)Cn2cnc3ccccc3c2=O)c1	-4	65*
CC(C(=O)O)n1c(C(F)(F)F)nc2ccccc21 (configuration not stated)	14	20
